Data as given in ChEMBL document CHEMBL2434893, “Synthesis, DNA binding and anti-leukemic activity of an aminoacyl nucleolipid” (Bioorg Med Chem Lett, 2013).
Activity calls are given as the source filed them. The rule behind the calls is not given here.

Key:
SNB-75 = assay: Cytotoxicity against human SNB75 cells assessed as cell growth at 10 uM after 48 hrs by SRB assay relative to control; type: functional; conditions: SNB-75, 48 h, read-out: Activity
In short: (§1)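 Single-dose (10 μM) screen run by the NCI Developmental Therapeutics Program on its 60 human cancer cell line panel. Viability was determined after 48 h incubation with the cells at 37 °C.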

COLO 205 = assay: Cytotoxicity against human COLO205 cells assessed as cell growth at 10 uM after 48 hrs by SRB assay relative to control; type: functional; conditions: COLO 205, 48 h, read-out: Activity
In short: (§2)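 NCI Developmental Therapeutics Program 60-cell-line screen at a single dose of 10 μM. Cells incubated with compound for 48 h at 37 °C before viability determination.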

RPMI-8226 = assay: Cytotoxicity against human RPMI8226 cells assessed as cell growth at 10 uM after 48 hrs by SRB assay relative to control; type: functional; conditions: RPMI-8226, 48 h, read-out: Activity; in short: as §2
IGROV-1 = assay: Cytotoxicity against human IGROV1 cells assessed as cell growth at 10 uM after 48 hrs by SRB assay relative to control; type: functional; conditions: IGROV-1, 48 h, read-out: Activity; in short: as §2
TK-10 = assay: Cytotoxicity against human TK10 cells assessed as cell growth at 10 uM after 48 hrs by SRB assay relative to control; type: functional; conditions: TK-10, 48 h, read-out: Activity; in short: as §1
BT-549 = assay: Cytotoxicity against human BT549 cells assessed as cell growth at 10 uM after 48 hrs by SRB assay relative to control; type: functional; conditions: BT-549, 48 h, read-out: Activity; in short: as §2
NCI-H226 = assay: Cytotoxicity against human NCI-H226 cells assessed as cell growth at 10 uM after 48 hrs by SRB assay relative to control; type: functional; conditions: NCI-H226, 48 h, read-out: Activity; in short: as §2
MDA-MB-435 = assay: Cytotoxicity against human MDA-MB-435 cells assessed as cell growth at 10 uM after 48 hrs by SRB assay relative to control; type: functional; conditions: MDA-MB-435, 48 h, read-out: Activity; in short: as §2
SK-MEL-5 = assay: Cytotoxicity against human SK-MEL-5 cells assessed as cell growth at 10 uM after 48 hrs by SRB assay relative to control; type: functional; conditions: SK-MEL-5, 48 h, read-out: Activity; in short: as §2
SK-MEL-28 = assay: Cytotoxicity against human SK-MEL-28 cells assessed as cell growth at 10 uM after 48 hrs by SRB assay relative to control; type: functional; conditions: SK-MEL-28, 48 h, read-out: Activity; in short: as §2
[1] = Binding affinity to GRP78 duplex DNA (unknown origin) assessed as change in duplex DNA hyperchromicity at 0.9 to 3.9 mM after 36 hrs by thermal denaturation assay
In short: (§3)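 Duplex DNA (1.1 μM) annealed from complementary strands in phosphate buffer (140 mM KCl, 1 mM MgCl₂, 5 mM sodium phosphate, pH 7.2), with ligand 0.2–3.9 mM. Melting followed as % hyperchromicity at 260 nm over 5–90 °C. Tm shift measured against native duplex.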

[2] = Binding affinity to GRP78 duplex DNA (unknown origin) at 0.7 mM after 36 hrs by gel shift mobility assay relative to control
In short: (§4)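 Complementary strands (0.57 μM) annealed in 30% sucrose in TAE buffer (89 mM Tris/acetate, 2.5 mM EDTA, […]), incubated 36 h at 37 °C with ligand at 0, 5, 25, 50, 100 equiv per DNA phosphate (0, 0.2, 0.9, 1.9, 3.9 mM). Run on 24% native PAGE. DNA bands visualized by UV-shadowing at 260 nm. K_D taken from the duplex band ratio with versus without ligand.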

CAKI-1 = assay: Cytotoxicity against human Caki1 cells assessed as cell growth at 10 uM after 48 hrs by SRB assay relative to control; type: functional; conditions: CAKI-1, 48 h, read-out: Activity; in short: as §2
SF-268 = assay: Cytotoxicity against human SF268 cells assessed as cell growth at 10 uM after 48 hrs by SRB assay relative to control; type: functional; conditions: SF-268, 48 h, read-out: Activity; in short: as §2
DU-145 = assay: Cytotoxicity against human DU145 cells assessed as cell growth at 10 uM after 48 hrs by SRB assay relative to control; type: functional; conditions: DU-145, 48 h, read-out: Activity; in short: as §2
NCI-H23 = assay: Cytotoxicity against human NCI-H23 cells assessed as cell growth at 10 uM after 48 hrs by SRB assay relative to control; type: functional; conditions: NCI-H23, 48 h, read-out: Activity; in short: as §2
LOX IMVI = assay: Cytotoxicity against human LOXIMVI cells assessed as cell growth at 10 uM after 48 hrs by SRB assay relative to control; type: functional; conditions: read-out: Activity; in short: as §2
SK-OV-3 = assay: Cytotoxicity against human SKOV3 cells assessed as cell growth at 10 uM after 48 hrs by SRB assay relative to control; type: functional; conditions: SK-OV-3, 48 h, read-out: Activity; in short: as §1
UACC-62 = assay: Cytotoxicity against human UACC62 cells assessed as cell growth at 10 uM after 48 hrs by SRB assay relative to control; type: functional; conditions: UACC-62, 48 h, read-out: Activity; in short: as §1
A498 = assay: Cytotoxicity against human A498 cells assessed as cell growth at 10 uM after 48 hrs by SRB assay relative to control; type: functional; conditions: A498, 48 h, read-out: Activity; in short: as §2
Malme-3M = assay: Cytotoxicity against human MALME-3M cells assessed as cell growth at 10 uM after 48 hrs by SRB assay relative to control; type: functional; conditions: read-out: Activity; in short: as §2
Hs-578T = assay: Cytotoxicity against human Hs578T cells assessed as cell growth at 10 uM after 48 hrs by SRB assay relative to control; type: functional; conditions: read-out: Activity; in short: as §2
T47D = assay: Cytotoxicity against human T47D cells assessed as cell growth at 10 uM after 48 hrs by SRB assay relative to control; type: functional; conditions: read-out: Activity; in short: as §1
[3] = Binding affinity to GRP78 duplex DNA (unknown origin) assessed as DNA-compound complex formation at 3.9 mM measured at 36 hrs by dynamic light scattering analysis relative to control
In short: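 DNA (1.1 μM), with or without ligand at 3.9 mM, incubated 36 h in phosphate buffer. Particle size then measured by dynamic light scattering against native DNA and ligand alone.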

CCRF-CEM = assay: Cytotoxicity against human CCRF-CEM cells assessed as cell growth at 10 uM after 48 hrs by SRB assay relative to control; type: functional; conditions: read-out: Activity; in short: as §2
RXF 393 = assay: Cytotoxicity against human RXF393 cells assessed as cell growth at 10 uM after 48 hrs by SRB assay relative to control; type: functional; conditions: RXF 393, 48 h, read-out: Activity; in short: as §2
[4] = Binding affinity to GRP78 duplex DNA (unknown origin) after 36 hrs by gel shift mobility assay; in short: as §4
U-251 = assay: Cytotoxicity against human U251 cells assessed as cell growth at 10 uM after 48 hrs by SRB assay relative to control; type: functional; conditions: U-251, 48 h, read-out: Activity; in short: as §1
[5] = Binding affinity to GRP78 duplex DNA (unknown origin) assessed as change in melting temperature at 0.2 mM after 36 hrs by thermal denaturation assay; in short: as §3

CCCCCCCCCCCCCCCC(=O)O[C@@H]1[C@H](OC(=O)CCCCCCCCCCCCCCC)[C@@H](C(=O)N[C@@H](CCCCN)C(=O)OC)O[C@H]1n1cnc2c(=O)[nH]c(NC(=O)C(C)C)nc21.Cl
growth at 10 µM (SNB-75): 94.1% | growth at 10 µM (COLO 205): 101% | growth at 10 µM (RPMI-8226): 92.5% | growth at 10 µM (IGROV-1): 91.8% | growth at 10 µM (TK-10): 101% | growth at 10 µM (BT-549): 105% | growth at 10 µM (NCI-H226): 102% | growth at 10 µM (MDA-MB-435): 99.7% | growth at 10 µM (SK-MEL-5): 101% | growth at 10 µM (SK-MEL-28): 113% | Activity [1]: Active | Activity [2]: 50% | growth at 10 µM (CAKI-1): 94% | growth at 10 µM (SF-268): 97.1% | growth at 10 µM (DU-145): 107% | growth at 10 µM (NCI-H23): 97.8% | growth at 10 µM (LOX IMVI): 93.5% | growth at 10 µM (SK-OV-3): 99.4% | growth at 10 µM (UACC-62): 112% | growth at 10 µM (A498): 98.1% | growth at 10 µM (Malme-3M): 98.5% | growth at 10 µM (Hs-578T): 107% | growth at 10 µM (T47D): 88.2% | fold change (FC) [3]: > 2 | growth at 10 µM (CCRF-CEM): 86% | growth at 10 µM (RXF 393): 105% | Kd [4]: 700 µM | growth at 10 µM (U-251): 90.2% | ΔTm [5]: 4 °C
